Activity calls are given as the source filed them.
Key:
[1] = tested on: Enterovirus A71; assay: Antiviral activity against pseudotyped Enterovirus A71 infected in human muscular rhabdomyosarcoma cells treated prior to viral infection and measured after 24 hrs by luminescence method; type: functional, organism-based; details: Enterovirus A
[2] = tested on: RD; assay: Cytotoxicity against human RD cells at 100 uM after 24 hrs by WST-1 assay relative to control; type: cell-based
[3] = tested on: Enterovirus A71; assay: Reversible inhibition of Enterovirus 71 3C protease assessed as recovery of enzyme activity at 10 to 20 equivalent using peptide substrate pre-incubated for 1 hr followed by dilution prior to substrate addition using ultra-filtered sample relative to control
[4] = biological target: T1, Cathepsin K (Homo sapiens) (UniProt P43235); assay: Inhibition of human Cathepsin K at 50 uM using Ac-LR-AFC as substrate preincubated for 10 to 15 mins followed by substrate addition and measured for 30 to 60 mins by fluorescence method relative to control
T1 sequence (whole entry): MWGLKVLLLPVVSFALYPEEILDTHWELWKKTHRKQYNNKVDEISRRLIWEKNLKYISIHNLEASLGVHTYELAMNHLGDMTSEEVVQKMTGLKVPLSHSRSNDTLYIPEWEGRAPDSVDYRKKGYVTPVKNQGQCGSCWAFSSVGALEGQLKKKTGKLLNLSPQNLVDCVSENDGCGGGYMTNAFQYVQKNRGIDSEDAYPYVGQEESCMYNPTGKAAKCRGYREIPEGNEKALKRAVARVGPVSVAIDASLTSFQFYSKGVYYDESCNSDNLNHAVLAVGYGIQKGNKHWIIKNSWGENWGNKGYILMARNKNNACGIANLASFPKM

[5] = tested on: Enterovirus A71; assay: Irreversible covalent inhibition of Enterovirus 71 3C protease assessed as Kinact/Ki ratio using NMA-IEALFQGPPK(DNP)FR as substrate and measured for 1 to 1.5 hrs by fluorescence method
[6] = biological target: Chymotrypsinogen A (Bos taurus) (UniProt P00766); assay: Inhibition of bovine pancreas alpha-chymotrypsin at 50 uM after 30 mins using N-Succinyl-L-phenylalanine- p-nitroanilide measured for 30 mins
[7] = tested on: Enterovirus A71; assay: Irreversible covalent inhibition of Enterovirus 71 3C protease assessed as steady-state velocity approaching zero up to 64 uM using NMA-IEALFQGPPK(DNP)FR as substrate by fluorescence method
[8] = biological target: T2, Calpain-1 catalytic subunit (Homo sapiens) (UniProt P07384); assay: Inhibition of human Calpain1 at 50 uM using Ac-LLY-AFC as substrate preincubated for 5 mins followed by substrate addition and measured after 10 mins by fluorescence method relative to control
T2 sequence (whole entry): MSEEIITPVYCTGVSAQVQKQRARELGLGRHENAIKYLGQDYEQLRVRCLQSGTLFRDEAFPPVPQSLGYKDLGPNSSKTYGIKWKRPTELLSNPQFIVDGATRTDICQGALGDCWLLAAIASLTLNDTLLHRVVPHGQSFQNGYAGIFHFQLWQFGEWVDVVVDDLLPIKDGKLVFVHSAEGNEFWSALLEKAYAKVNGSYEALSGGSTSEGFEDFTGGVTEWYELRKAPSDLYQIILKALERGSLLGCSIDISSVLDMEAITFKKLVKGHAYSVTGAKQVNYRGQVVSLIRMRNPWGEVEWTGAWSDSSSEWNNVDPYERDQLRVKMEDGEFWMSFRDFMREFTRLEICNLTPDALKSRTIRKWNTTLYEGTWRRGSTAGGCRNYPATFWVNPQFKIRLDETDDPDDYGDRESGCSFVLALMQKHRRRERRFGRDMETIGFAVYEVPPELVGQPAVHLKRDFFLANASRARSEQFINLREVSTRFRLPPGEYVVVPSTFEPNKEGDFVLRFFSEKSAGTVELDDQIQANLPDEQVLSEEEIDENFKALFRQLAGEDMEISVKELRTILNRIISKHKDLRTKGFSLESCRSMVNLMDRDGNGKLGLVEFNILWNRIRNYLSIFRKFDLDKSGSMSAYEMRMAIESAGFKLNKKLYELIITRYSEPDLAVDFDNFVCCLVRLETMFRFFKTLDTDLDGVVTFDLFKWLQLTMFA

[9] = tested on: Enterovirus A71; assay: Irreversible covalent inhibition of Enterovirus 71 3C protease up to 80 uM using NMA-IEALFQGPPK(DNP)FR as substrate by fluorescence method; details: TDE = time-dependent effect
[10] = tested on: Enterovirus A71; assay: Binding affinity to Enterovirus 71 3C protease assessed as enzyme-compound covalent adduct formation via Cys147 residue by measuring ratio of peak intensity of covalently modified to unmodified protein at 10 equivalent after 30 mins by HPLC-ESI/MS analysis
How it was run: (§1)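 Recombinant EV71 3C protease (40 µM) incubated with inhibitor at 30 °C in 50 mM Tris, 150 mM NaCl, 1 mM EDTA-2Na, pH 7.0. Free inhibitor and salts removed by three ultrafiltration washes with water (10 kDa cutoff). Analysis by HPLC-ESI-Orbitrap MS with 0.1% formic acid water/acetonitrile mobile phases. Spectra deconvoluted; modification given as adduct-to-unmodified protein peak intensity ratio (I_add/I_pro).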

[11] = Reversible inhibition of Enterovirus 71 3C protease assessed as overall inhibition constant using NMA-IEALFQGPPK(DNP)FR as substrate pre-incubated for 30 mins followed by substrate addition and measured over 30 mins by fluorescence method; set-up: species or system Enterovirus A71
[12] = tested on: Enterovirus A71; assay: Binding affinity to Enterovirus 71 3C protease assessed as enzyme-compound covalent adduct formation via Cys147 residue by measuring ratio of peak intensity of covalently modified to unmodified protein at 10 to 20 equivalent after 1 hr by HPLC-ESI/MS analysis; how it was run: as §1
[13] = tested on: Enterovirus A71; assay: Reversible inhibition of Enterovirus 71 3C protease assessed as recovery of enzyme activity at 10 to 20 equivalent using peptide substrate pre-incubated for 1 hr followed by dialysis and subsequent substrate addition measured up to 72 hrs relative to control; set-up: scale not given: the % may be the effect or the level left
[14] = tested on: Enterovirus A71; assay: Inhibition of Enterovirus 71 3C protease in presence of glutathione
[15] = tested on: Enterovirus A71; assay: Antiviral activity against pseudotyped FY Enterovirus A71 harboring luciferase reporter gene infected in HEK-293T cells in presence of lysine by Bright-Glo Luciferase Assay; type: functional, organism-based
[16] = tested on: Enterovirus A71; assay: Antiviral activity against pseudotyped FY Enterovirus A71 harboring luciferase reporter gene infected in HEK-293T cells in presence of glutathione by Bright-Glo Luciferase Assay; type: functional, organism-based
[17] = tested on: Enterovirus A71; assay: Inhibition of Enterovirus 71 3C protease in presence of lysine
[18] = tested on: Enterovirus A71; assay: Antiviral activity against pseudotyped FY Enterovirus A71 harboring luciferase reporter gene infected in HEK-293T cells in presence of ethanolamine by Bright-Glo Luciferase Assay; type: functional, organism-based
[19] = tested on: Enterovirus A71; assay: Inhibition of Enterovirus 71 3C protease in presence of ethanolamine

Row | EC50 [1] [nM] | SMILES | Activity [2] [%] | Ki [11] [nM] | other results
1 | > 100000 | Cc1cc(C(=O)N[C@@H](Cc2ccc(F)cc2)C(=O)N[C@H](C=C(Br)C#N)C[C@@H]2CCCNC2=O)no1 | 100 | – | –
2 | 17000 | CCOC(=O)/C=C/[C@H](C[C@@H]1CCCNC1=O)NC(=O)[C@H](Cc1ccc(F)cc1)NC(=O)c1cc(C)on1 | – | – | Ratio [5]: 72 M⁻¹ s⁻¹; inhibition [7]: Active; inhibition [9]: Tde
3 | > 100000 | CC(C#N)=C[C@H](C[C@@H]1CCCNC1=O)NC(=O)[C@H](Cc1ccc(F)cc1)NC(=O)c1cc(C)on1 | – | – | –
4 | 77 | CCCOC(=O)/C(C#N)=C/[C@H](C[C@@H]1CCCNC1=O)NC(=O)[C@H](Cc1ccc(F)cc1)NC(=O)c1cc(C)on1 | – | 10.3 | –
5 | > 100000 | Cc1cc(C(=O)N[C@@H](Cc2ccc(F)cc2)C(=O)N[C@H](CC(C#N)c2ccccn2)C[C@@H]2CCCNC2=O)no1 (mixture of isomers) | 50 | – | –
6 | – | Cc1cc(C(=O)N[C@@H](Cc2ccc(F)cc2)C(=O)N[C@H](C=O)C[C@@H]2CCCNC2=O)no1 | – | – | inhibition [4]: Active; inhibition [8]: < 50%
7 | 510 | CCNC(=O)/C(C#N)=C/[C@H](C[C@@H]1CCCNC1=O)NC(=O)[C@H](Cc1ccc(F)cc1)NC(=O)c1cc(C)on1 | – | 332 | –
8 | – | Cc1cc(C(=O)N[C@@H](Cc2ccc(F)cc2)C(=O)N[C@@H](C[C@@H]2CCCNC2=O)C(O)C#N)no1 (stereo partly specified) | – | – | inhibition [4]: Active; inhibition [8]: Active
9 | > 100000 | Cc1cc(C(=O)N[C@@H](Cc2ccc(F)cc2)C(=O)N[C@H](/C=C(\C#N)c2ccccc2)C[C@@H]2CCCNC2=O)no1 | – | – | –
10 | 89 | CCCN(C(=O)OC(C)(C)C)C(=O)/C(C#N)=C/[C@H](C[C@@H]1CCCNC1=O)NC(=O)[C@H](Cc1ccc(F)cc1)NC(=O)c1cc(C)on1 | – | 18 | –
11 | 670 | COC(=O)C(Cl)=C[C@H](C[C@@H]1CCCNC1=O)NC(=O)[C@H](Cc1ccc(F)cc1)NC(=O)c1cc(C)on1 | 100 | 152 | inhibition [4]: < 50%; inhibition [6]: inactive; inhibition [8]: < 50%
12 | > 100000 | COC(=O)C(C#N)C[C@H](C[C@@H]1CCCNC1=O)NC(=O)[C@H](Cc1ccc(F)cc1)NC(=O)c1cc(C)on1 (mixture of isomers) | – | – | –
13 | 72 | CCOC(=O)/C(C#N)=C/[C@H](C[C@@H]1CCCNC1=O)NC(=O)[C@H](Cc1ccc(F)cc1)NC(=O)c1cc(C)on1 | – | 13.1 | –
14 | > 100000 | Cc1cc(C(=O)N[C@@H](Cc2ccc(F)cc2)C(=O)N[C@H](C=C(Cl)C#N)C[C@@H]2CCCNC2=O)no1 | 100 | – | –
15 | 58 | Cc1cc(C(=O)N[C@@H](Cc2ccc(F)cc2)C(=O)N[C@H](/C=C(\C#N)C(=O)OC(C)C)C[C@@H]2CCCNC2=O)no1 | – | 16.1 | –
16 | 990 | CCCNC(=O)/C(C#N)=C/[C@H](C[C@@H]1CCCNC1=O)NC(=O)[C@H](Cc1ccc(F)cc1)NC(=O)c1cc(C)on1 | – | 752 | –

Row | SMILES | EC50 [1] [nM] | Activity [2] [%] | Ki [11] [nM] | other results
17 | COC(=O)/C=C/[C@H](C[C@@H]1CCCNC1=O)NC(=O)[C@H](Cc1ccc(F)cc1)NC(=O)c1cc(C)on1 | 18300 | – | – | Activity [3]: inactive; inhibition [4]: < 50%; Ratio [5]: 34 M⁻¹ s⁻¹; inhibition [6]: inactive; inhibition [7]: Active; inhibition [8]: < 50%; inhibition [9]: Tde; Ratio [10]: > 100
18 | Cc1cc(C(=O)N[C@@H](Cc2ccc(F)cc2)C(=O)N[C@H](/C=C(\C#N)c2ccc3ccccc3c2)C[C@@H]2CCCNC2=O)no1 | 13000 | – | – | –
19 | CCOC(=O)C(Cl)=C[C@H](C[C@@H]1CCCNC1=O)NC(=O)[C@H](Cc1ccc(F)cc1)NC(=O)c1cc(C)on1 | 380 | 100 | 164 | –
20 | CCOC(=O)C(Br)=C[C@H](C[C@@H]1CCCNC1=O)NC(=O)[C@H](Cc1ccc(F)cc1)NC(=O)c1cc(C)on1 | 350 | 100 | 117 | –
21 | COC(=O)C(Br)=C[C@H](C[C@@H]1CCCNC1=O)NC(=O)[C@H](Cc1ccc(F)cc1)NC(=O)c1cc(C)on1 | 290 | 100 | 115 | –
22 | Cc1cc(C(=O)N[C@@H](Cc2ccc(F)cc2)C(=O)N[C@H](/C=C(\C#N)c2ccccn2)C[C@@H]2CCCNC2=O)no1 | 460 | 100 | 119 | inhibition [4]: 65%; inhibition [6]: inactive; inhibition [8]: < 50%
23 | CNC(=O)/C(C#N)=C/[C@H](C[C@@H]1CCCNC1=O)NC(=O)[C@H](Cc1ccc(F)cc1)NC(=O)c1cc(C)on1 | 400 | – | 304 | Activity [3]: Active; Ratio [12]: 0.1; inhibition [4]: < 50%; inhibition [6]: inactive; inhibition [8]: < 50%; Activity [13]: 50%
24 | Cc1cc(C(=O)N[C@@H](Cc2ccc(F)cc2)C(=O)N[C@H](/C=C(\C#N)c2ccsc2)C[C@@H]2CCCNC2=O)no1 | 3100 | – | 516 | inhibition [4]: < 50%; inhibition [6]: inactive; inhibition [8]: < 50%
25 | CNC(=O)/C=C/[C@H](C[C@@H]1CCCNC1=O)NC(=O)[C@H](Cc1ccc(F)cc1)NC(=O)c1cc(C)on1 | 21000 | – | – | Ratio [5]: 46 M⁻¹ s⁻¹; inhibition [7]: Active; inhibition [9]: Tde; Ratio [10]: > 100
26 | Cc1cc(C(=O)N[C@@H](Cc2ccc(F)cc2)C(=O)N[C@H](/C=C(/C#N)c2ccccn2)C[C@@H]2CCCNC2=O)no1 | 2700 | 90 | 693 | –
27 | Cc1cc(C(=O)N[C@@H](Cc2ccc(F)cc2)C(=O)N[C@H](/C=C(/C#N)c2ccsc2)C[C@@H]2CCCNC2=O)no1 | 19500 | – | – | –
28 | Cc1cc(C(=O)N[C@@H](Cc2ccc(F)cc2)C(=O)N[C@H](/C=C(\C#N)C(=O)N(C)C)C[C@@H]2CCCNC2=O)no1 | 110 | – | 94 | inhibition [14]: inactive; Activity [15]: Active; Ratio [12]: 1; Activity [16]: Active; inhibition [17]: Active; Activity [18]: Active; inhibition [19]: Active
